From ChEMBL document CHEMBL2169863, “Discovery, structure-activity relationship, and biological evaluation of noninhibitory small molecule chaperones of glucocerebrosidase” (J Med Chem, 2012)
Residue numbers refer to the chain shown, from its start. Activity calls are given as the source filed them.

Columns and labels:
Brain [1] = experiment: Tmax in C57BL/6 mouse brain at 50 mg/kg, ip; format: ADME, organism-based; parameters: dose 50 mg/kg, route intraperitoneal; settings: in vivo
Procedure, shortened: (§1)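 Male C57BL/6 mice, 18−26 g, given a single ip dose of 50 mpk in 20% PEG 400 + 80% (20% HP-β-CD). Plasma, brain and liver were sampled, and brain and liver were homogenized in 3 volumes of PBS pH 7.4 (dilution factor 4). Analysis was by LC−MS/MS. Mean profiles N = 3.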

Liver [2] = experiment: AUC (infinity) in C57BL/6 mouse liver at 50 mg/kg, ip; format: ADME, organism-based; parameters: time infinity, dose 50 mg/kg, route intraperitoneal; settings: in vivo; procedure, shortened: as §1
[3] = system: T1, Lysosomal acid glucosylceramidase (Homo sapiens), P04062 [N409S]; experiment: Activation of Glucocerebrosidase N370S/N370S mutant translocation to lysosome in Gaucher patient dermal fibroblasts at 5 uM incubated for 6 days by LAMP2 colocalization-based laser scanning confocal microscopic analysis relative to vehicle-treated control
T1 sequence (whole entry): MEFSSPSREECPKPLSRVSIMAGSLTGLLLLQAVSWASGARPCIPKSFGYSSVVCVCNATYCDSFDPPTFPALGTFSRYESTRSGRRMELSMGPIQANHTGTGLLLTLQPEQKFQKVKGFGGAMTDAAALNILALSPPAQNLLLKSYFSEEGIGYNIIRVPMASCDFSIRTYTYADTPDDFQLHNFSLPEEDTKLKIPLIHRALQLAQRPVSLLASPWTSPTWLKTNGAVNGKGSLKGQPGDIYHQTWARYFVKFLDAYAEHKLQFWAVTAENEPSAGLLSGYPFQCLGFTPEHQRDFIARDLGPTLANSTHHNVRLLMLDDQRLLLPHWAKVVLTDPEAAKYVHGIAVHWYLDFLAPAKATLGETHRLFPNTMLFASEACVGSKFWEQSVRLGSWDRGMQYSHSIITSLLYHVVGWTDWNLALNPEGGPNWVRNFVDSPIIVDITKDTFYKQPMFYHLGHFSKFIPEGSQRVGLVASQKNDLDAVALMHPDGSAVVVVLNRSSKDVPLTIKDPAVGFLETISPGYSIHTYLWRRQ
Procedure, shortened: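 N370S/N370S Gaucher dermal fibroblasts were treated 6 days at 1, 5 or 25 μM, with DMSO vehicle control. Cells were fixed in 3% paraformaldehyde, permeabilized with Triton-X and stained with anti-GCase R386 (Alexa555), anti-LAMP-2 (Alexa488) and DAPI. Confocal imaging used constant laser settings, scoring GCase/LAMP-2 colocalization.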

Brain [4] = experiment: Cmax in C57BL/6 mouse brain at 50 mg/kg, ip; format: ADME, organism-based; parameters: dose 50 mg/kg, route intraperitoneal; settings: in vivo; procedure, shortened: as §1
Brain [5] = experiment: AUClast in C57BL/6 mouse brain at 50 mg/kg, ip; format: ADME, organism-based; parameters: dose 50 mg/kg, route intraperitoneal, time 0 - last; settings: in vivo; procedure, shortened: as §1
[6] = Cytotoxicity against human dermal fibroblasts expressing GCase N370S/N370S mutant at 5 uM after 6 days; format: cell-based; settings: fibroblast, 144 h
Procedure, shortened: (§2)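 Fibroblasts of the stated genotype were seeded at 5000 cells/well. After 1 day they were switched to OPTI-MEM with 5% FBS and treated 6 days with compound. Viability was read by CellTiter-Glo luminescence on a parallel plate.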

Plasma [7] = experiment: AUC (infinity) in C57BL/6 mouse plasma at 50 mg/kg, ip; format: ADME, organism-based; parameters: time infinity, dose 50 mg/kg, route intraperitoneal; settings: in vivo; procedure, shortened: as §1
[8] = Activation of alpha-galactosidase using 4-MU-alpha-galactose as substrate
Brain [9] = experiment: AUC (infinity) in C57BL/6 mouse brain at 50 mg/kg, ip; format: ADME, organism-based; parameters: dose 50 mg/kg, route intraperitoneal, time infinity; settings: in vivo; procedure, shortened: as §1
Liver [10] = experiment: Metabolic stability in CD1 mouse liver microsomes assessed as compound remaining at 1 uM after 60 mins by LC/MS/MS analysis in presence of NADPH; format: ADME, Microsome; settings: 1 h
Procedure, shortened: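 Compound at 1 μM was incubated in duplicate with CD-1 mouse liver microsomes at 37 °C in 100 mM potassium phosphate pH 7.4 with 3 mM MgCl₂, with or without 2 mM NADPH, for 60 min. Reaction was quenched in cold acidified MeCN with internal standard. Parent was quantified by LC−MS/MS as percent of time zero.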

[11] = target: T2, Lysosomal acid glucosylceramidase (Homo sapiens, UniProt P04062); experiment: (§3) Binding affinity to NT-647 labeled glucocerebrosidase by microscale thermophoretic analysis; settings: read-out: Kd(app)
T2 sequence (P04062 whole entry): T1 sequence (whole entry) with S409N
Procedure, shortened: (§4)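 NT-647-labeled glucocerebrosidase at ~20 nM in 50 mM phosphate pH 7.2, 0.05% Tween-20. It was mixed 1:1 with a 16-point DMSO dilution series and incubated 15 min at room temperature before capillary microscale thermophoresis. Apparent K_d was taken from the dose-dependent fluorescence change.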

[12] = target: T3, Lysosomal acid glucosylceramidase (Homo sapiens) (UniProt P04062); experiment: as §3; procedure, shortened: as §4
T3 sequence (whole entry): T1 sequence (whole entry) with S409N

Plasma [13] = experiment: Half life in C57BL/6 mouse plasma at 50 mg/kg, ip; format: ADME, organism-based; parameters: dose 50 mg/kg, route intraperitoneal; settings: in vivo; procedure, shortened: as §1
Liver [14] = experiment: Tmax in C57BL/6 mouse liver at 50 mg/kg, ip; format: ADME, organism-based; parameters: dose 50 mg/kg, route intraperitoneal; settings: in vivo; procedure, shortened: as §1
Caco-2 [15] = experiment: Apparent permeability of the compound from basal to apical side of human Caco2 cells after 2 hrs; format: ADME, cell-based; settings: caco-2, 2 h
Procedure, shortened: (§5)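 Caco-2 monolayers were grown 3 weeks, with integrity checked by Lucifer yellow. Compound was added apically (pH 6.5 HBSS/HEPES/glucose buffer) or basolaterally (pH 7.4) and incubated 2 h. Transfer was quantified by LC−MS/MS and expressed as P_app. Efflux ratio is P_app B→A over A→B.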

Caco-2 [16] = experiment: Apparent permeability of the compound from apical to basal side of human Caco2 cells after 2 hrs; format: ADME, cell-based; settings: caco-2, 2 h; procedure, shortened: as §5
[17] = Cytotoxicity against human dermal fibroblasts expressing GCase L444P/L444P mutant at 5 uM after 6 days; format: cell-based; settings: fibroblast, 144 h; procedure, shortened: as §2
Caco-2 [18] = experiment: Efflux ratio of apparent permeability from basal to apical to apical to basal side of human Caco2 cells after 2 hrs; format: ADME, cell-based; settings: caco-2, 2 h; procedure, shortened: as §5
[19] = Ratio of AUClast in brain to AUClast in plasma in C57BL/6 mouse at 50 mg/kg, ip; format: ADME, organism-based; parameters: dose 50 mg/kg, route intraperitoneal; procedure, shortened: as §1
Liver [20] = experiment: AUClast in C57BL/6 mouse liver at 50 mg/kg, ip; format: ADME, organism-based; parameters: time 0 - last, dose 50 mg/kg, route intraperitoneal; settings: in vivo; procedure, shortened: as §1
Plasma [21] = experiment: Cmax in C57BL/6 mouse plasma at 50 mg/kg, ip; format: ADME, organism-based; parameters: dose 50 mg/kg, route intraperitoneal; settings: in vivo; procedure, shortened: as §1

C#Cc1ccc(NC(=O)c2cnn3c(C)cc(C)nc23)cc1
Tmax (Brain [1]): 15 min | AUC (Liver [2]): 105000 ng·h/mL | Activity [3]: Active | Cmax (Brain [4]): 2760 nM | AUClast (Brain [5]): 1260 ng·h/mL | Activity [6]: Non-toxic | AUC (Plasma [7]): 474 ng·h/mL | Activity [8]: inactive | AUC (Brain [9]): 1390 ng·h/mL | Stability (Liver [10]): 45% | Kd [11]: 9 µM | Activity [12]: Dose-dependent effect | t1/2 (Plasma [13]): 1160 min | Tmax (Liver [14]): 15 min | Papp (Caco-2 [15]): 2 ×10⁻⁶ cm/s | Papp (Caco-2 [16]): 6 ×10⁻⁶ cm/s | Activity [17]: Non-toxic | Ratio (Caco-2 [18]): 0.3 | Ratio AUC [19]: 290% | AUClast (Liver [20]): 54300 ng·h/mL | Cmax (Plasma [21]): 1030 nM
